Laboratory results published in PubChem BioAssay.
Activity calls are given as the source filed them.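 How the source made its calls, unless noted: active means potentiation averaged over duplicate wells exceeding buffer-only control mean by more than 3 SD; inactive means the rest.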

Assays:
[1] = nonspecific flux increase, KCNQ1-free cells – parental CHO cells, counter-screen for KCNQ1 potentiator project (AID 493006;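 active means duplicate-averaged activation above buffer control mean plus 5 SD of those controls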;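 on activation: fluorescence ratio of max minus min over baseline after K+ and Tl+ depolarization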); conditions: parental CHO-K1 cells, FluxOR thallium flux, at 10 µM; hits give high values
How it was run: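 Benchmarks – buffer and R-L3 controls · Assay system – untransfected host CHO-K1 cells with FluxOR thallium dye · Measure – fluorescence change ratio scaled 0% buffer, 100% R-L3 · Technique – kinetic thallium-flux fluorescence · Timing – overnight 37 °C plating, 90 min RT dye, 20 min compound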

[2] = target: Potassium voltage-gated channel subfamily KQT member 1 (Homo sapiens) (UniProt P51787); assay: enhancement of KCNQ1 channel thallium flux – FluxOR thallium flux, CHO cells, duplicates, confirmation (AID 493007); conditions: KCNQ1 cell line, FluxOR thallium flux fluorescence, at 10 µM; hits give high values, % of reference activator effect, buffer zero;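 on outcome: cells depolarized by a potassium plus thallium sulfate stimulus after compound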
How it was run: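 Material: CHO cells stably expressing the KCNQ1 potassium channel / Times: dye 90 min then compound 20 min, both at room temperature / Detection: kinetic thallium influx fluorescence with FluxOR dye, 10 s baseline, 110 s post-stimulus / Benchmarks: buffer-only wells as 0% and R-L3 activator as 100% / Replicates: each compound tested in duplicate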

[3] = target: Potassium voltage-gated channel subfamily KQT member 2 (Rattus norvegicus) (UniProt O88943); assay: KCNQ2 thallium flux enhancement – KCNQ2-CHO-K1 cells, selectivity assay for KCNQ1 potentiator project (AID 493009;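 active means mean duplicate potentiation above the buffer control mean plus 5 SD of buffer wells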;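 further: assay conditions were tuned for KCNQ1 rather than KCNQ2 modulators; signal is max minus min fluorescence divided by baseline after thallium stimulus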); conditions: FluxOR thallium flux fluorescence, at 10 µM; hits give high values, scaled: buffer 0, activator control 100
[4] = target: Potassium voltage-gated channel subfamily KQT member 1 (Homo sapiens) (UniProt P51787); assay: KCNQ1 activators by electrophysiology – IonWorks patch clamp, KCNQ1-CHO cells, orthogonal assay for KCNQ1 potentiator project, confirmation (AID 493184;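 active means current rise at least 3 SD above the untreated control mean in each of two repeat wells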;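 on current potentiation: percent change of the same well's current before compound addition so 0% = no change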); conditions: automated patch clamp current, at 10 µM; hits give high values
How it was run: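 Probe or stimulus: depolarizing pulse to +40 mV from -90 mV; Material: CHO cells carrying KCNQ1; Compound: one dose, 10 µM final; Signal: automated voltage clamp, amphotericin B perforated patch; Read-out basis: percent current increase versus pre-compound level; Buffer or medium: pH 7.4 external bath; Replication: duplicates.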

Potassium voltage-gated channel subfamily KQT member 1 (Homo sapiens), sequence (P51787 whole entry, looked up): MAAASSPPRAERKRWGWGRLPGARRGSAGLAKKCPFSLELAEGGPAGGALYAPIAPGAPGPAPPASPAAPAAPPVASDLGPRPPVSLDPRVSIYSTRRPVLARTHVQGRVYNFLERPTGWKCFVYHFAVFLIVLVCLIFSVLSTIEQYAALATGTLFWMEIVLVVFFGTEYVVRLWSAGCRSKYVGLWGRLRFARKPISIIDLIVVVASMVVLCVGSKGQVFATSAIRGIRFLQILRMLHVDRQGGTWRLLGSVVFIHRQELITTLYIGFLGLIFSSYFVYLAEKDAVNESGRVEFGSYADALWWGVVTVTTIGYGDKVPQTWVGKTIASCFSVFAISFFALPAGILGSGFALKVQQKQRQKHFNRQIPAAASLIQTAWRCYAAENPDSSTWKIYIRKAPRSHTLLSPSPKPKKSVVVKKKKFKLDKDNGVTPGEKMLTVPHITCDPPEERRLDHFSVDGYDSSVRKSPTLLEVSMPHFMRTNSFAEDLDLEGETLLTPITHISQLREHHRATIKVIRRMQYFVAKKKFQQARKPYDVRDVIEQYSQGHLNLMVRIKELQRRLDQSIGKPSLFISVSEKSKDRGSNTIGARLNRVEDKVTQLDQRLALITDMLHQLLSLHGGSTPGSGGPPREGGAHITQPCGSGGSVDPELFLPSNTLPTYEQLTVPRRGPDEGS
Potassium voltage-gated channel subfamily KQT member 2 (Rattus norvegicus), sequence (O88943 whole entry, looked up): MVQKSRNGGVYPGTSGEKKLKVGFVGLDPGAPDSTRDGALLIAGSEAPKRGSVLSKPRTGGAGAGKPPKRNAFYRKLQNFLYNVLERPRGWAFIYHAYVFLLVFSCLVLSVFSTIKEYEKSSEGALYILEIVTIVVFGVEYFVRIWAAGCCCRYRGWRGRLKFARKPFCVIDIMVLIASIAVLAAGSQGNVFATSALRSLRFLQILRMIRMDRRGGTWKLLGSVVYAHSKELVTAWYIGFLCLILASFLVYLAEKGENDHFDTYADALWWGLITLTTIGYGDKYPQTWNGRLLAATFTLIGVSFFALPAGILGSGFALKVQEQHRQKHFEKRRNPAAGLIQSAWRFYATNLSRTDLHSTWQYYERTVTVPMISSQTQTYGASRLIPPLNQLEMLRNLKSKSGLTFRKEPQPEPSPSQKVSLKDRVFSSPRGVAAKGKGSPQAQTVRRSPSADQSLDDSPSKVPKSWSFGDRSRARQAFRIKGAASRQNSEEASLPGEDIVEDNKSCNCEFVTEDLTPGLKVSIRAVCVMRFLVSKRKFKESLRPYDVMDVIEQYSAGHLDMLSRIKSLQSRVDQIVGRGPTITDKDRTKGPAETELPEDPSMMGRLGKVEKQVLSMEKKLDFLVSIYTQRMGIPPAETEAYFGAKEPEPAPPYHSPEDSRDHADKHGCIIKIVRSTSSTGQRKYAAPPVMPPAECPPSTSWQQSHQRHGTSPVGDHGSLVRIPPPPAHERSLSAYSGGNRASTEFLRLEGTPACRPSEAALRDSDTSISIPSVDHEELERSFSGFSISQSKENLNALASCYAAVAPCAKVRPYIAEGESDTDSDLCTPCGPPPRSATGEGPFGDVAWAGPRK

SMILES | outcome [1] | outcome [2] | outcome [3] | outcome [4] | activation [1] | potentiation [2] | potentiation [3] | current potentiation [4]
Cc1cc(S(=O)(=O)N2CCOCC2)ccc1OCC(=O)Nc1ccc(Br)cc1F | inactive | inactive | inactive | inactive |  |  |  | 
CCc1ccc(NC(=O)C(=O)NNC(=O)c2cccc(OC)c2)cc1 |  |  |  | inactive | 269% (active) | 124% (active) | 339% (active) | 
COC(=O)C(C)Sc1nc2c(c(=O)n(C)c(=O)n2C)n1Cc1cccc(C)c1 (stereo not given) | inactive | inactive | inactive | inactive |  |  |  | 
Cc1ccc(NC(=S)N/N=C2/CCCCc3ccccc32)cc1 |  |  |  | inactive | 274% (active) | 324% (active) | 484% (active) | 
CC(=O)Nc1cc(NC(C)=O)cc(C(=O)OC(C)C(=O)Nc2ccc(S(=O)(=O)N3CCCC3)cc2)c1 (stereo not given) |  |  |  | inactive | 224% (active) | 54% (active) | 216% (active) | 
CCCn1c(N)c(C(=O)CSc2nc(C)nc3sc(C)c(C)c23)c(=O)[nH]c1=O |  |  |  | inactive | 166% (active) | 23% (active) | 194% (active) | 
CC1(C)Cc2c(sc(/N=C/N3CCCCCC3)c2C#N)C(C)(C)N1 | inactive | inactive | inactive | inactive |  |  |  | 
Nc1c(C(=O)Nc2ccc(F)cc2)nnn1-c1cccc(C(F)(F)F)c1 | inactive | inactive | inactive | inactive |  |  |  | 
CCOC(=O)c1c(C)[nH]c(=S)c(C#N)c1-c1ccc(Cl)cc1 |  |  |  | inactive | 150% (active) | 34.5% (active) | 170% (active) | 
CC(C)CSC1=NSC2=NC(=O)/C(=C\c3cccs3)C(=N)N12 | inactive | inactive | inactive | inactive |  |  |  | 
O=C(NC(=S)N1CCc2ccccc21)c1ccccc1Br |  |  |  | inactive | 537% (active) | 208% (active) | 490% (active) | 
CCCCn1c(SCC(N)=O)nc2ccc(N3CCOCC3)cc2c1=O | inactive | inactive | inactive | inactive |  |  |  | 
C(=N\NC(=Nc1ccccc1)c1ccccn1)/c1ccccn1 | inactive | inactive | inactive | inactive |  |  |  | 
Cc1ccc(NC2=C(NC(=O)c3ccccc3)C(=O)c3ccccc3C2=O)cc1Cl | inactive | inactive | inactive | inactive |  |  |  | 
COCCCn1c(=S)[nH]c2c(sc3ccccc32)c1=O |  |  |  | inactive | 176% (active) | 69.5% (active) | 160% (active) | 
Cc1ccc(/C=C/C(=O)c2ccccc(=O)c2O)cc1C |  |  |  | inactive | 174% (active) | 56.5% (active) | 276% (active) | 
Cc1ccc(C(=O)NNC(=O)CCCCC(=O)NNC(=O)c2ccc(C)cc2)cc1 | inactive | inactive | inactive | inactive |  |  |  | 
COc1ccc(N=Nc2ccc(O)c3ncccc23)cc1 |  |  |  | inactive | 176% (active) | 90% (active) | 249% (active) | 
COc1ccc(/C=N\NC(=S)SCN2C(=O)C3CCC(C)(C2=O)C3(C)C)cc1 (stereo not given) | inactive | inactive | inactive | inactive |  |  |  | 
CN(C)c1nc(=Nc2cccc(Cl)c2)ss1 |  |  |  | inactive | 312% (active) | 119% (active) | 273% (active) | 

SMILES | outcome [1] | outcome [2] | outcome [3] | outcome [4] | activation [1] | potentiation [2] | potentiation [3] | current potentiation [4]
Cc1onc(-c2ccccc2)c1C(=O)NC(=S)Nc1sc2c(c1C#N)CCC(C)C2 (stereo not given) |  |  |  | inactive | 145% (active) | 28% (active) | 142% (active) | 
O=C(NC(=S)N1CCN(c2ccccc2)CC1)c1ccccc1 |  |  |  | inactive | 226% (active) | 71% (active) | 281% (active) | 
S=c1nc2ccccc2c2nc(-c3ccccc3)[nH]n12 | inactive | inactive | inactive | inactive |  |  |  | 
O=c1c(O)c(-c2cccs2)oc2ccccc12 |  |  |  | inactive | 290% (active) | 115% (active) | 289% (active) | 
CCC1CCCCN1S(=O)(=O)c1ccc(NC(=O)c2cccnc2)cc1 (stereo not given) | inactive | inactive | inactive | inactive |  |  |  | 
CCOc1ccc2nc(Nc3nc4ccc(NC(C)=O)cc4s3)sc2c1 | inactive | inactive | inactive | inactive |  |  |  | 
CC(C)CN1C(=O)/C(=C/c2cccs2)NC1=S |  |  |  | inactive | 392% (active) | 180% (active) | 450% (active) | 
CCN1C(=O)/C(=C/c2ccc(C)s2)NC1=S |  |  |  | inactive | 208% (active) | 57.5% (active) | 258% (active) | 
O=C(N/N=C/c1c[nH]c2ccccc12)C1COc2ccccc2O1 (stereo not given) | inactive | inactive | inactive | inactive |  |  |  | 
COc1ccc(C(=O)O/N=C(\N)Cc2ccc(Cl)cc2Cl)cc1OC | inactive | inactive | inactive | inactive |  |  |  | 
Cc1ccc(Cc2c[nH]c(=S)s2)cc1 |  |  |  | inactive | 348% (active) | 126% (active) | 343% (active) | 
CCCCNC(=O)/C(C#N)=C/c1ccc2c(c1)OCCO2 | inactive |  | inactive | inactive |  | 18.5% (active) |  | 
Cn1c(=NC(=O)c2ccco2)sc2cccc(F)c21 | inactive | inactive | inactive | inactive |  |  |  | 
CCOC(=O)c1cnc2c(C)c(Cl)ccc2c1N1CCN(CC)CC1 | inactive | inactive | inactive | inactive |  |  |  | 
O=Cc1cc2ccccc2nc1SCCCF | inactive | inactive | inactive | inactive |  |  |  | 
CC1CCN(S(=O)(=O)c2cccc(C(=O)N3CCN(c4ccc(F)cc4)CC3)c2)CC1 | inactive | inactive | inactive | inactive |  |  |  | 
CCOCCc1c(O)nc(SC)[nH]c1=O | inactive | inactive | inactive | inactive |  |  |  | 
CC(Oc1ccc(Br)cc1)C(=O)Nc1ccc(S(=O)(=O)N(C)C2CCN(C)CC2)cc1 (stereo not given) |  |  |  | inactive | 626% (active) | 190% (active) | 570% (active) | 
O=C(Nc1nc2c(Br)cc(Br)cc2c(=O)s1)C1CCC1 |  |  |  | inactive | 192% (active) | 29% (active) | 176% (active) | 
COc1ccccc1C(=O)NC(=S)NNC(=O)c1sc2ccccc2c1Cl |  |  |  | inactive | 358% (active) | 187% (active) | 361% (active) | 

SMILES | outcome [1] | outcome [2] | outcome [3] | outcome [4] | activation [1] | potentiation [2] | potentiation [3] | current potentiation [4]
COc1ccc(CN2CCCC(CNC(=O)c3ccc(F)cc3)C2)c(C)c1C (stereo not given) | inactive | inactive | inactive | inactive |  |  |  | 
O=C(CCC(=O)c1ccc(F)cc1)Nc1cc(Cl)cc(Cl)c1 | inactive | inactive | inactive | inactive |  |  |  | 
Cc1ccc(NC(=S)NC(=O)c2cncc(Br)c2)cc1Cl |  |  |  | inactive | 323% (active) | 246% (active) | 449% (active) | 
Cc1ccc2nc(NC(=O)c3ccc(Br)o3)sc2c1 | inactive | inactive | inactive | inactive |  |  |  | 
O=c1c2ccc(Cl)cc2[nH]c(=S)n1CCC1=CCCCC1 |  |  |  | inactive | 156% (active) | 48.5% (active) | 166% (active) | 
C[C@@H](NC(=O)[C@@H]1Cc2ccccc2CN1)C(=O)NC1CCCC1 | inactive | inactive | inactive | inactive |  |  |  | 
Cc1cc(N=Cc2cc(Br)ccc2O)no1 |  | inactive | inactive | inactive | 144% (active) |  |  | 
CCCCN(CCCC)c1ccc(C(=O)c2ccccc2C(=O)O)c(O)c1 |  |  |  |  | 212% (active) | 51.5% (active) | 182% (active) | 15.1% (active)
CCOC(=O)/C(C)=N/NC(=O)c1ccc([N+](=O)[O-])cc1 |  |  |  | inactive | 328% (active) | 157% (active) | 349% (active) | 
CC(/C=C1\SC(=S)N(NS(=O)(=O)c2ccc(C)cc2)C1=O)=C\c1ccccc1 |  |  |  | inactive | 507% (active) | 424% (active) | 666% (active) | 
O=C(O)C1C2CCC(O2)C1C(=O)NCCC1=CCCCC1 (stereo not given) | inactive | inactive | inactive | inactive |  |  |  | 
COc1cc(OC)cc(C(=O)NC(=S)N2CCCCCC2)c1 | inactive |  |  | inactive |  | 48% (active) | 198% (active) | 
CCOc1ccc(C(=O)C(CCC(CN(C)C)C(=O)c2ccc(OCC)cc2)CN(C)C)cc1 (stereo not given) | inactive |  |  | inactive |  | 34.5% (active) | 152% (active) | 
Cn1ccnc1SCC(=O)NC1CC1 | inactive | inactive | inactive | inactive |  |  |  | 
CC(C)COn1c(=S)[nH]c2ccccc2c1=O |  | inactive |  | inactive | 164% (active) |  | 198% (active) | 
COc1cccc(C(=O)NNC(=O)C(=O)Nc2ccc(C)cc2)c1 |  |  |  | inactive | 206% (active) | 92% (active) | 308% (active) | 
CC(=O)N1N=C(N)SC12CCCC2 | inactive | inactive | inactive | inactive |  |  |  | 
COc1ccc(C(=O)On2c(-c3ccc(Br)cc3)nc3ccccc3c2=O)cc1 | inactive | inactive | inactive | inactive |  |  |  | 
O=C1Nc2cc(C(=O)NCCCN3CCOCC3)ccc2S/C1=C/c1cccc(Cl)c1 | inactive | inactive | inactive | inactive |  |  |  | 
COc1ccc(-c2nc3ccc(C(=O)NCC(OC)OC)cc3nc2-c2ccc(OC)c(OC)c2)cc1OC | inactive | inactive | inactive | inactive |  |  |  | 
